Measurements pooled from the literature.
Protocols differ between the studies behind these lines.
Target: Serine/threonine-protein kinase PAK 2 (PAK2, Homo sapiens, UniProt Q13177)

| Compound | test | conditions | remaining binding |
| --- | --- | --- | --- |
| N[C@@H]1CCN(c2nccc(-c3cnn4ncccc34)n2)C1 | binding | 1 µM | 100% |
| O=C(N[C@H]1CCCCC/C=C\C2C[C@@]2(C(=O)O)NC(=O)[C@@H]2C[C@@H](Oc3ccncc3)CN2C1=O)OC1CCCC1 (stereo partly shown) | binding, competition with immobilised ligand | 1 µM | 79% |
| FC(F)(F)Oc1cccc(-c2cnc3ccc(-c4ccncc4)nn23)c1 | cell-free assay, competition with immobilised ligand | 5 µM | 43% |
| COc1cc(-c2cn(C3CCc4c(F)cccc4N(CC(F)(F)F)C3=O)nn2)ccc1-n1cnc(C)c1 (stereo not shown) | cell-free assay, competition with immobilised ligand | 1 µM | 91% |
| Nc1ncc2c(n1)-c1c([nH]c3ccc(C#CC4CC4)cc13)CCCC2 | binding, competition with immobilised ligand | 1 µM | 33% |
| COc1cnc(Nc2cccc(S(N)(=O)=O)c2)nc1N1CCN(c2ccccc2)CC1 | binding, competition with immobilised ligand | 1 µM | 100% |
| O=C(NCCCN1CCOCC1)c1ccc(Nc2ncc(Cl)c(-c3ccc(Cl)s3)n2)cc1 | binding, competition with immobilised ligand | 1 µM | 90% |
| CC(C)(C)c1ccc(-c2nc(CBr)nn2-c2cccc(O)c2)cc1 | cell-free assay, competition with immobilised ligand | 10 µM | 100% |
| CNC(=O)c1ccc(Nc2ncc(C(F)(F)F)c(NCc3nccnc3N(C)S(C)(=O)=O)n2)cc1 | cell-free assay, competition with immobilised ligand | 0.1 µM | 72% |
| C[C@@H]1CN(c2ccc3ncc(-c4ccc5[nH]nc(C6CC6)c5c4)n3n2)C[C@H](C)O1 | binding, competition with immobilised ligand | 50 nM | 76% |
| CN(C)c1ncc(F)c(-c2cnn3ncccc23)n1 | binding | 1 µM | 89% |
| C[C@@H](c1cccc(C#N)c1)n1cc(Cl)cc(C(N)=O)c1=N | cell-free assay, competition with immobilised ligand | 1 µM | 96% |
| c1cnn2ncc(-c3ccnc(N4CCC45COC5)n3)c2c1 | binding | 1 µM | 70% |
| C[C@@H](c1ccc(-n2cnc3c(N)ncnc32)cc1)N1CCc2nn(C)c(Cc3ccccc3)c2C1=O | binding, competition with immobilised ligand | 0.1 µM | 61% |
| C[C@@H]1CCN(c2nccc(-c3cnn4ncccc34)n2)C1 | binding | 1 µM | 99% |
| O=C(c1ccc(Nc2nccc(-c3cc4ccccc4s3)n2)cc1)N1CCC(N2CCCC2)CC1 | binding, competition with immobilised ligand | 1 µM | 69% |
